beta cell repl = inducers of MIN6 beta-cell proliferation, primary screen, ATP luminescence, uHTS; AID 2380, 2010; 330,000 compounds, 0.29% hits; MIN6 cells proliferation, ATPlite luminescence, 48 h; cells starved in 0.2% serum; 100% = growth in 10% serum; proliferation, % at 10 µM;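 active = compounds whose signal lies at least 3.5 SD above the mean of all wells on their plate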;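 also: 0% = DMSO-treated cells in low-serum medium and 100% = 10% serum control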
UCH37 inh = inhibitors of human UCH37 deubiquitinase, primary screen, biochemical, Ub-AMC cleavage, fluorescence; Ubiquitin carboxyl-terminal hydrolase isozyme L5 (Homo sapiens), Q9Y5K5; purified proteasome/UCH37; inhibition, % (no concentration beside the values); 330,000 compounds, 0.33% hits;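 active = mean inhibition over replicate wells above about 20%, limit read from the data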;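 also: 0% = compound-free wells with enzyme and 100% = wells lacking proteasome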
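Material: Human UCH37 enzyme supplied as purified proteasome complex | Schedule: 30 min compound-proteasome preincubation then 25 min substrate reaction, room temperature | Detection: AMC fluorescence from Ub-AMC cleavage, excitation 355 nm, emission 460 nm | Benchmarks: Wells without proteasome as full block, compound-free enzyme plus substrate as uninhibited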
CR mimetic SO = reduction of superoxide in aged yeast, primary screen, HTS; S. cerevisiae aged cells, superoxide DHE fluorescence; stronger effect = lower value; AID 2690, 2010; superoxide response (% of plate mean), % at 10 µM; 330,000 compounds, 0.18% hits;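 active = superoxide response under a set limit, about three screen SD below normal, cut at about 65% in these data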;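 also: yeast aged for seven days with compound at 30 °C before DHE staining; 100% = average MFI of all compound-treated wells on the plate with controls excluded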
Rce1 inh = yeast Rce1p protease inhibitors, primary screen, biochemical, fluorescence, cell-free homogeneous | yeast membranes, quenched prenylated peptide cleavage fluorescence | calls only | 290,000 compounds, 0.27% hits | AID 2563, 2010;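 active = fall in fluorescence gain of 50% or more versus controls, with final raw signal at or below 3038400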;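 also: plate controls were neutral control wells for no effect and wells lacking membranes for full effect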
PG9 Ab binder = binders of HIV-1 gp120 antibody PG9, primary screen, biochemical, TR-FRET; HIV-1 gp120 / PG9 antibody interaction; TR-FRET gp120-PG9 antibody binding; inhibition, % at 6.7 µM; 360,000 compounds, 0.43% hits; in the data active = inhibition above about 8.5%
NR1D1 modulator = modulators of Rev-erb alpha DNA binding, primary screen, biochemical, FITC-DNA, fluorescence polarization, uHTS; activity, % at 10 µM; 370,000 compounds, 0.79% hits; Rev-erbα–FITC-DNA binding, 90 min; AID 1259318, 2017; Nuclear receptor subfamily 1 group D member 1 (Homo sapiens), P20393;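 active = activity above about 14%, limit read from the data; passing the limit was not always enough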;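 also: 0% = DMSO wells with 35 nM protein and 100% = DMSO wells with 750 nM protein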
Target sequence (P20393 whole entry, looked up): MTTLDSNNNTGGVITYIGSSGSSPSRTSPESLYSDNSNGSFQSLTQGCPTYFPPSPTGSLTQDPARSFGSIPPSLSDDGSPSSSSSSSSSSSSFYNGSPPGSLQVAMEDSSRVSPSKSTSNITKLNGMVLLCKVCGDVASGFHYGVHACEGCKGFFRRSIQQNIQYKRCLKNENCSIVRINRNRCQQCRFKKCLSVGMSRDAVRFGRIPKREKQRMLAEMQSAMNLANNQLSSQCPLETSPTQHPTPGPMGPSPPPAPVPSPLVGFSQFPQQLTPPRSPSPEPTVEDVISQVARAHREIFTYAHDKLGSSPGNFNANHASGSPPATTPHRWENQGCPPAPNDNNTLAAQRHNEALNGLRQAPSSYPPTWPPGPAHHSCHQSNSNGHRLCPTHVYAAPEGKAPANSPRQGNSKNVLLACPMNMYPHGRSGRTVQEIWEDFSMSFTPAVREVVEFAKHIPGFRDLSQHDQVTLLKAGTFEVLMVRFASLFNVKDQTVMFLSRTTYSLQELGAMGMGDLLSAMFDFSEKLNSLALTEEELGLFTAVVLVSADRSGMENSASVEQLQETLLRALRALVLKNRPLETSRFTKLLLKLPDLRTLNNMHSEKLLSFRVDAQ
* = called active by the depositor. An excerpt weighted towards active compounds, which were near 1.9% of everything screened.

How did Cc1cccc(N2C(=O)/C(=C/c3ccc(N4CCN(C)CC4)o3)C(=O)NC2=S)c1C do in these assays?
beta cell repl: -2.0; UCH37 inh: 22.1*; CR mimetic SO: 98.6; Rce1 inh: inactive; PG9 Ab binder: -2.0; NR1D1 modulator: -5.9

Results for CCOc1cc(-c2nc3c(C)cccn3c2NCC2CCCO2)ccc1O (stereo not given) ?
beta cell repl: -1.0; UCH37 inh: inactive; CR mimetic SO: 103.5; Rce1 inh: active; PG9 Ab binder: -10.7; NR1D1 modulator: -4.7

Results for Cc1ccccc1N1C(=O)NC(=O)/C(=C/c2ccc(N3CCOCC3)o2)C1=O ?
beta cell repl: -0.6; UCH37 inh: 21.1*; CR mimetic SO: 94.9; Rce1 inh: inactive; PG9 Ab binder: -4.0; NR1D1 modulator: 16.8

What do the screens show for `COc1cccc(N=Nc2c(O)[nH]c(=S)[nH]c2=O)c1`?
beta cell repl: -1.0; UCH37 inh: 16.8; CR mimetic SO: 108.0; Rce1 inh: inactive; PG9 Ab binder: -10.3; NR1D1 modulator: 5.4

How did CN1CC(C(=O)c2ccc(Cl)cc2)C(c2ccc(Cl)cc2Cl)C1 (stereo not given) do in these assays?
beta cell repl: -5.6; UCH37 inh: 2.5; CR mimetic SO: 100.7; Rce1 inh: active; PG9 Ab binder: -0.7; NR1D1 modulator: -0.1

What do the screens show for `Fc1ccc(CN2CCN(c3ccc(Cl)cc3)CC2)cc1`?
beta cell repl: -1.6; UCH37 inh: 4.7; CR mimetic SO: 81.9; Rce1 inh: inactive; PG9 Ab binder: 1.9; NR1D1 modulator: -5.9

What do the screens show for `Cc1cccn2c(NCC3CCCO3)c(C(C)C)nc12` (stereo not given)?
beta cell repl: 0.1; UCH37 inh: -75.2; CR mimetic SO: 97.1; Rce1 inh: inactive; PG9 Ab binder: -0.4; NR1D1 modulator: -2.3

What do the screens show for `CC(CC(c1ccccc1)c1c(O)c2ccccc2oc1=O)=NNc1ccc([N+](=O)[O-])cc1[N+](=O)[O-]` (stereo not given)?
UCH37 inh: 10.0

Results for Cc1ccc(-c2nc3ccc(C)cn3c2CC(=O)N(C)C)cc1 ?
beta cell repl: -0.2; UCH37 inh: -13.7; CR mimetic SO: 92.2; Rce1 inh: active; PG9 Ab binder: -1.9; NR1D1 modulator: 4.2

How did C[C@H]1CC=C[C@H]2[C@H](O)[C@H](C)[C@@](C)(O)[C@H]3[C@H](Cc4ccccc4)NC(=O)[C@]32[C@H](O)C=C[C@](C)(O)C1 do in these assays?
UCH37 inh: 0.4

Results for c1ccc(CCCN2CCN(CCOC(c3ccccc3)c3ccccc3)CC2)cc1 ?
beta cell repl: -7.7; UCH37 inh: 1.9; CR mimetic SO: 106.0; Rce1 inh: active; PG9 Ab binder: -0.9; NR1D1 modulator: -0.2

Results for COC(=O)C1=C(c2ccc(F)cc2F)C[C@@H]2CC[C@H]1N2C(=O)N1CCCC1 ?
beta cell repl: -1.3; UCH37 inh: -0.5; CR mimetic SO: 103.3; PG9 Ab binder: 0.5; NR1D1 modulator: 3.9

What do the screens show for `COC(=O)c1cc(C(O)(C(=O)OC)C(F)(F)F)c(N=CN(C)C)s1` (stereo not given)?
UCH37 inh: 7.8

What do the screens show for `CN(C)C(=O)ON=C(N)COc1ccc(C(C)(C)C)cc1`?
UCH37 inh: 0.7

How did Cc1nc2ccccc2c(=O)n1N=Cc1cc(Br)cc(Br)c1O do in these assays?
UCH37 inh: -0.5

What do the screens show for `Cc1ccccc1N1C(=O)NC(=O)/C(=C\c2cc(Br)c(N3CCOCC3)o2)C1=O`?
beta cell repl: 3.6; UCH37 inh: 23.1*; CR mimetic SO: 97.6; Rce1 inh: inactive; PG9 Ab binder: -5.1; NR1D1 modulator: -3.0

How did COC(C)(C)CCC[C@H](C)C/C=C/C(C)=C/C(=O)OC(C)C do in these assays?
NR1D1 modulator: -7.6

Results for NC(=S)NN=Cc1coc2ccccc2c1=O ?
UCH37 inh: -0.5

How did CCOc1cc(C=C2C(=O)NC(=O)NC2=O)cc([N+](=O)[O-])c1O do in these assays?
beta cell repl: -2.4; UCH37 inh: 26.5*; CR mimetic SO: 98.0; Rce1 inh: inactive; PG9 Ab binder: -5.2; NR1D1 modulator: -2.5

What do the screens show for `Cc1ccnc(-n2c(-c3ccco3)nc3ccccc3c2=O)c1`?
beta cell repl: -0.8; UCH37 inh: 5.3; CR mimetic SO: 88.4; Rce1 inh: active; PG9 Ab binder: 0.8; NR1D1 modulator: -3.4

What do the screens show for `Cc1cccc(N2C(=O)NC(=O)/C(=C\c3cc(C)n(-c4sc5c(c4C#N)CCCC5)c3C)C2=O)c1C`?
beta cell repl: -3.8; UCH37 inh: 6.7; CR mimetic SO: 46.0*; Rce1 inh: inactive; PG9 Ab binder: -0.4; NR1D1 modulator: 0.7

Results for COC(=O)C1=C(c2ccc(F)cc2F)C[C@@H]2CC[C@H]1N2C(=O)N1CCCCC1 ?
beta cell repl: 0.0; UCH37 inh: 21.3*; CR mimetic SO: 97.8; PG9 Ab binder: -1.1; NR1D1 modulator: -5.8

Results for O=[N+]([O-])c1ccc(C[n+]2c(-c3ccccc3)cc(-c3ccccc3)cc2-c2ccccc2)cc1 ?
beta cell repl: -7.7; UCH37 inh: -11.5; CR mimetic SO: 103.2; Rce1 inh: active; PG9 Ab binder: -2.9; NR1D1 modulator: 1.3

Results for Cc1nccc2c1[nH]c1ccccc12 ?
beta cell repl: -1.2; UCH37 inh: inactive; CR mimetic SO: 111.1; Rce1 inh: active; PG9 Ab binder: -3.5; NR1D1 modulator: 0.5

Results for CN1C(=O)c2ccccc2NC(=O)[C@]12O[C@@H]2c1ccccc1 ?
beta cell repl: -1.3; UCH37 inh: 3.8; CR mimetic SO: 85.3; Rce1 inh: active; PG9 Ab binder: -0.9; NR1D1 modulator: -2.4

Results for CCOC(=O)c1c(-n2c(C)cc(C=C3C(=O)NC(=O)NC3=O)c2C)sc2c1CCCC2 ?
beta cell repl: -0.7; UCH37 inh: -63.8; CR mimetic SO: 104.3; Rce1 inh: inactive; PG9 Ab binder: -0.8; NR1D1 modulator: -4.0

Results for CC1CCCC(C)N1N=Cc1c[nH]c2ccc(Br)cc12 (stereo not given) ?
UCH37 inh: 6.2

Compound activity: PubChem, several laboratories
